How the values were obtained:
[1] = target: Amyloid-beta precursor protein (Homo sapiens, UniProt P05067); assay: Binding affinity to amyloid beta (1 to 42) (unknown origin) aggregates assessed as apparent dissociation constant after 30 mins by fluorescence spectroscopic analysis; settings: read-out: Kd(app)
Procedure, shortened: (§1)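 Tau: human 441-aa tau expressed in E. coli, aggregated at 1 mg/mL in MES buffer pH 6.8 with 0.1 mg/mL heparin, 37 °C for 3 days with shaking. Abeta1-42 aggregated at 0.25 mg/mL in PBS pH 7.4, 37 °C for 42 h with shaking. Aggregates at final 10 µg/mL were incubated with ligand (final 0.02–10 µM) for 30 min at room temperature. Apparent Kd was taken from fluorescence saturation curves at ex 440 nm, em 510 nm (tau) or em 480 nm (Abeta). Mean ± SEM of six independent experiments.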

[2] = target: Microtubule-associated protein tau (Homo sapiens, UniProt P10636); assay: Binding affinity to recombinant human tau (441 amino acid residues) aggregates expressed in Escherichia coli assessed as apparent dissociation constant after 30 mins by fluorescence spectroscopic analysis; settings: read-out: Kd(app); procedure, shortened: as §1
Chain of Microtubule-associated protein tau (P10636 whole entry): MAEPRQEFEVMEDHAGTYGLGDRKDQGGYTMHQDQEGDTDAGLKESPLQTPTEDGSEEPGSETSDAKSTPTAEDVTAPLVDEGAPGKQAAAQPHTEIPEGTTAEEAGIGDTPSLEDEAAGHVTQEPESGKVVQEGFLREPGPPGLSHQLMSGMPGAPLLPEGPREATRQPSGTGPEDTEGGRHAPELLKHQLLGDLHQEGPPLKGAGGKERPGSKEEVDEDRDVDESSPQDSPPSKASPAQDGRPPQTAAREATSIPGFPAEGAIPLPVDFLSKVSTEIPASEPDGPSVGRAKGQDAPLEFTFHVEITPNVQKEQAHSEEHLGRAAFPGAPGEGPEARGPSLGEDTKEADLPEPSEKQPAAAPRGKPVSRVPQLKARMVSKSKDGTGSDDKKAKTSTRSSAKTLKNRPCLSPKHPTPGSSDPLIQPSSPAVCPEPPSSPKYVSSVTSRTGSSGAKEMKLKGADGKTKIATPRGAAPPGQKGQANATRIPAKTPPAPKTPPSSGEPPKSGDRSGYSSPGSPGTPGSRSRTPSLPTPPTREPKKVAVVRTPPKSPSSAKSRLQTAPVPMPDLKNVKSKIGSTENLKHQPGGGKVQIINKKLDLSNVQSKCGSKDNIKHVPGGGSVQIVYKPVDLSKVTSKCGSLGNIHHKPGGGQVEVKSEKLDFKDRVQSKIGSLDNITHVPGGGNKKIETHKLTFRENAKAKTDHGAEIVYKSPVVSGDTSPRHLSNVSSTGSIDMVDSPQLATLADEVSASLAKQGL

[3] = species: Homo sapiens; assay: Selectivity ratio of Kd(app) for amyloid beta (1 to 42) (unknown origin) aggregates to Kd(app) for recombinant human tau (441 amino acid residues) aggregates
Procedure, shortened: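 Human 441-aa tau, expressed in E. coli, was aggregated at 1 mg/mL (MES pH 6.8, 0.1 mg/mL heparin, 37 °C, 3 days, shaking). Aβ1–42 was aggregated at 0.25 mg/mL (PBS pH 7.4, 37 °C, 42 h). Aggregates were incubated 30 min at room temperature with ligand, and fluorescence read at ex 440 nm, em 510 nm (tau) or 480 nm (Aβ). Apparent Kd came from saturation curves over six independent experiments, and the ratio is Kd(Aβ)/Kd(tau).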

Chain of Amyloid-beta precursor protein (P05067 whole entry): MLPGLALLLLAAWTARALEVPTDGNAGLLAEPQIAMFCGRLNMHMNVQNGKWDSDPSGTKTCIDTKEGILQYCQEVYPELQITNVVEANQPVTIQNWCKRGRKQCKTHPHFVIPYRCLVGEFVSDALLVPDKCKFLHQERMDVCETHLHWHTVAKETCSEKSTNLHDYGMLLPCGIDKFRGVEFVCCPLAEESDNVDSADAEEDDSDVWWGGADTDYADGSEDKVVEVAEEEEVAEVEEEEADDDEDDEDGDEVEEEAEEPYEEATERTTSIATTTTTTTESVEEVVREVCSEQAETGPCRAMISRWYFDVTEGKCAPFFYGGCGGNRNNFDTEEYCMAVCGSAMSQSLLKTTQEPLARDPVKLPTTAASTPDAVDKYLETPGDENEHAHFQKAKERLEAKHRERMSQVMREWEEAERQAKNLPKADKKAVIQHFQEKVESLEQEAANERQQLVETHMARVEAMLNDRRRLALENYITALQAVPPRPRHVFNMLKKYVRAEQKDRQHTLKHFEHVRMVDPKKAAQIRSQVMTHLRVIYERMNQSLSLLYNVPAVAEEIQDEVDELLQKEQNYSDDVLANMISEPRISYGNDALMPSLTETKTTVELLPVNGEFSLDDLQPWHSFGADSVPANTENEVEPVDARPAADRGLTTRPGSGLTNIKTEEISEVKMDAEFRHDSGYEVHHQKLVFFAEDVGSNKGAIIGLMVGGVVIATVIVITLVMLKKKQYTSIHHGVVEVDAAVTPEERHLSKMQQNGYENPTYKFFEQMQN

- Kd [1]: 420 nM
- Kd [2]: 450 nM
- Selectivity ratio [3]: 0.93
Structure (SMILES): CNc1ccc(/C=C/c2nc3ccc(I)cc3[nH]2)cc1

From ChEMBL document CHEMBL2384977, “Synthesis and biological evaluation of novel styryl benzimidazole derivatives as probes for imaging of neurofibrillary tangles in Alzheimer's disease” (Bioorg Med Chem, 2013)
